# hERG rescue: hERG rescue from dofetilide block, primary screen, cell-based, CHO-hERG, FluxOR thallium flux, dofetilide IC70; Voltage-gated inwardly rectifying potassium channel KCNH2 (Homo sapiens), Q12809; dofetilide IC70 present; activation (rescue from dofetilide block), less the hit threshold, % at 10 µM; actives 0.51% (n = 310,000); AID 1511, 2009;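 active = activation above the mean of controls blocked by dofetilide plus 5 SD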;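 note: thallium influx through hERG after potassium depolarization seen as dye fluorescence rise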
# KCNK9 inh: KCNK9 potassium channel inhibitors, primary screen, HEK293 cells, thallium flux. Potassium channel subfamily K member 9 (Homo sapiens), Q9NPC2. FluxOR thallium flux fluorescence; active compounds read low. B-score at 10 µM. actives 1.2% (n = 310,000);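 active = ratio B-score over 3 SD below the library mean, with starting fluorescence within 5 SD of its mean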;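 note: negative B-score means less thallium flux so channel inhibition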
# Kir21 block: inhibitors of mouse Kir2.1 inward-rectifier potassium channel; Inward rectifier potassium channel 2 (Mus musculus), P35561; HEK293-Kir2.1, FluxOR thallium flux fluorescence; active compounds read low; B-score at 10 µM; actives 0.85% (n = 310,000);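 active = fluorescence ratio B-score at or below minus 3 SD of library scores, with starting-brightness B-score within 2 SD, cut at about -4.2 in these data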;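 note: channel flux triggered by added potassium and thallium sulfate stimulus; B-score of peak minus minimum fluorescence over baseline after thallium stimulus; more negative B-score means stronger Kir2.1 block with less thallium influx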
# KCNK3 inh: human KCNK3 channel inhibitors, primary screen, CHO cells, FluxOR thallium flux, B-score; Potassium channel subfamily K member 3 (Homo sapiens), O14649; FluxOR fluorescence; active compounds read low; B-score at 10 µM; actives 0.84% (n = 340,000); AID 602410, 2012;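 active = B-score under library mean minus 4 SD, starting fluorescence ratio at most library mean plus 5 SD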;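 note: more negative B-score means stronger inhibition of thallium flux through KCNK3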
# KCNQ1 inh: inhibitors of human KCNQ1 channel, primary screen, cell-based, thallium flux, high-throughput; CHO-K1 KCNQ1, FluxOR thallium flux fluorescence; active compounds read high; Potassium voltage-gated channel subfamily KQT member 1 (Homo sapiens), P51787; actives 1.3% (n = 310,000); B-score at 10 µM;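 active = compounds whose thallium flux B-score, printed positive for inhibition, exceeds three library SD while starting fluorescence stays within three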;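 note: channel opened by potassium depolarization with thallium stimulus after 20 min compound exposure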
# KCNQ1 pot: potentiators or activators of KCNQ1 channel, primary screen, cell-based, thallium flux, high-throughput; CHO-K1 KCNQ1, thallium flux FluxOR fluorescence; active compounds read high; B-score at 10 µM; actives 0.35% (n = 310,000); AID 2648, 2010;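 active = fluorescence ratio B-score, a plate-corrected score, at least three library SD, with initial intensity B-score within 5 SD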
#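 Assay system: stable KCNQ1 CHO-K1 line; medium: assay buffer, equal DMSO in all wells; timing: 90 min dye loading and 20 min compound exposure, both at room temperature; technique: kinetic FluxOR thallium fluorescence, 10-s 1-Hz baseline, 110-s post-stimulus read; read-out basis: B score of baseline-normalized fluorescence ratio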
# KCNK9 inh conf: KCNK9 potassium channel inhibitors, confirmation, HEK293 cells, thallium flux, duplicate; actives 43% (n = 4,900); FluxOR thallium flux fluorescence; inhibition, % at 10 µM; AID 492992, 2010; shares compounds with KCNK9 inh;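 active = thallium signal inhibited by more than 5 SD of the compound-free buffer control wells, on both duplicate plates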;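 note: 0% = assay buffer control wells without compound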
# Kir21 sel: mouse Kir2.1 channel inhibition, confirmation, selectivity assay for KCNK9 modulator project, cell-based, HEK293, thallium flux; shares compounds with KCNK9 inh; Kir2.1 cells, FluxOR thallium flux fluorescence; inhibition, % at 10 µM; actives 4% (n = 4,900);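 active = thallium signal drop more than 5 SD beyond the mean of the no-compound control wells, seen in both duplicate plates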;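 note: signal is fluorescence rise after thallium addition divided by baseline fluorescence; plate controls were assay buffer only for no effect and full block by chlorpromazine control for full effect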
# KCNK9 uninduced: thallium flux in non-induced HEK293 cells, confirmation, counter-screen for KCNK9 inhibitor project, cell-based, second counter screen, non-induced KCNK9-HEK293; shares compounds with KCNK9 inh; FluxOR thallium flux; inhibition, % at 10 µM; actives 40% (n = 4,900); AID 492997, 2010;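 active = thallium signal drop beyond 5 SD of the untreated control mean, on both duplicate plates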;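 note: plate controls were buffer only IC0 wells for no effect and SID17386958 at its maximal inhibitory level for full effect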
# KCNK3 confirm: retest of human KCNK3 channel inhibitors, confirmation, CHO cells, FluxOR thallium flux, triplicate; shares compounds with KCNK3 inh; actives 99% (n = 2,400); AID 651638, 2012; FluxOR fluorescence; 0% buffer, 100% carvedilol maximal block; ratio percent of control, % at 10 µM;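 active = ratio percent of control, averaged over triplicates, above buffer control mean plus 5 SD, cut at about 64% in these data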;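 note: ratio is the fluorescence rise from min to max over baseline after thallium stimulus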
# KCNK3 noninduced: thallium flux inhibition in non-induced cells, primary screen, counter-screen for KCNK3 inhibitor project, cell-based, non-induced KCNK3 line, FluxOR thallium, triplicate. shares compounds with KCNK3 inh. non-induced KCNK3 parental cells; active compounds read low. thallium flux ratio (lower = more inhibition) at 10 µM. actives 40% (n = 2,400);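 active = thallium flux ratio, averaged over three wells, more than 5 SD below the buffer control mean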;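 note: host cells are CHO cells without KCNK3 induction; ratio is peak minus trough fluorescence over baseline then normalized to buffer controls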
# Active calls of the source: *; i = inactive; / = not tested or not shown. In the library only some 3.7% were active in any assay of this set; here they are far more common.
SMILES,hERG rescue,KCNK9 inh,Kir21 block,KCNK3 inh,KCNQ1 inh,KCNQ1 pot,KCNK9 inh conf,Kir21 sel,KCNK9 uninduced,others
COc1cccc(C2CC3C(=O)C=CC2N3Cc2ccccc2)c1 (centres undefined),-11,i,-3,i,i,i,i,i,i,
O=C(c1cc(F)ccc1F)C1CCCN(Cc2ccc3nonc3c2)C1 (centres undefined),-5,i,0.24,i,i,i,i,i,i,
O=C1/C(=C\c2ccc(Cl)c(Cl)c2)N2CCC1CC2,-9,i,-0.83,i,i,i,i,i,i,
CCN(CC)c1ccc(/C=C/[N+](=O)[O-])cc1,-45,i,-10,-14*,6*,i,/,/,/,KCNK3 confirm=133*;KCNK3 noninduced=0.09*
C/C(=N\N1CCCCCC1)c1c(O)n(-c2ccc(C)cc2)c(=O)[nH]c1=O,-3,i,-0.53,i,i,i,/,/,/,
Cc1ccccc1CN1CCCN(Cc2ccc(Cl)cc2)S1(=O)=O,-3,-21*,-0.16,i,i,i,72%*,i,38%*,KCNK3 confirm=119*;KCNK3 noninduced=i
COc1ccccc1OCCCn1cc(C(=O)C2CC2)c2ccccc21,-14,i,0.63,-8.8*,i,i,/,/,/,KCNK3 confirm=111*;KCNK3 noninduced=i
CCc1ccc(C2=NN(CCC(=O)N3CCC4(CC3)OCCO4)C(=O)CC2)cc1,-9,i,1.6,i,i,i,/,/,/,
NC1=NC(=O)N2CC12 (centres undefined),/,/,/,i,/,/,/,/,/,
CC(=O)Nc1ccccc1C(=O)OCC(=O)c1ccc2ccccc2c1,-12,i,2.5,i,i,i,i,i,i,
O=C(Nc1cccc(Cl)c1)OCC#CCN1CCCC1,/,/,/,i,/,/,/,/,/,
CN1C(=O)C(=Cc2c(OCc3cnc(Cl)s3)ccc3ccccc23)C(=O)N(C)C1=O,-25,-15*,-0.24,-9*,i,i,70%*,i,27%*,KCNK3 confirm=101*;KCNK3 noninduced=i
Cc1nn(CCC#N)c2c1P(=S)(N1CCCC1)OC(c1ccc(F)cc1)=N2 (centres undefined),-8,i,-3.2,i,i,i,i,i,i,
COc1cc(C)c(CN2CCN(c3ccccc3)CC2)cc1C,-18,i,1.6,i,i,i,i,i,i,
C[C@]12CCC3C(CC[C@H]4C[C@H](O)CC[C@]34C)C1[C@@H](O)C[C@@H]2O (some centres undefined),/,/,/,i,/,/,/,/,/,
CCc1ccc2c(CN3CC=C(c4ccccc4)CC3)cc(=O)oc2c1,-10,i,1.7,i,i,i,/,/,/,
CCOC(=O)C1(CCc2ccccc2)CCN(Cc2csc(C(C)=O)c2)CC1,-13,i,-1.6,i,i,i,i,i,i,
CCc1ccc(N2C(=O)NC(=O)/C(=C/c3cccn3CCOc3ccc(C(C)CC)cc3)C2=O)cc1 (centres undefined),-2,i,1.6,i,i,i,i,i,i,
COc1ccc(CNC(=O)CCC(=O)N2C[C@H]3C[C@H](C2)c2cccc(=O)n2C3)cc1OC,-4,i,-0.04,i,i,i,/,/,/,
Cc1ccc(N2C(=O)NC(=O)/C(=C\c3cnc(-c4ccccc4)nc3)C2=O)cc1,-8,i,-0.26,i,i,i,/,/,/,
Cc1ccccc1-n1c(C)cc(/C=C2/C(=O)NC(=O)N(Cc3ccco3)C2=O)c1C,-17,-15*,-1.6,i,i,i,34%*,i,32%*,KCNK3 confirm=138*;KCNK3 noninduced=0.11*
CP(C)(=O)CCC(=O)O,-4,i,-0.46,i,i,i,/,/,/,
CC(C)(C)NC(=O)NC(=O)CN1CC=C(c2ccccc2)CC1,-9,i,0,i,i,i,i,i,i,
CCCCn1c(O)c(C(CC)=NCc2ccc3c(c2)OCO3)c(=O)[nH]c1=O,-9,-6.9*,0.32,-9.7*,i,i,/,/,/,KCNK3 confirm=117*;KCNK3 noninduced=i
O=C(Nc1ccccc1)c1c(O)c2c(n(Cc3ccco3)c1=O)CCCC2,-1,i,-0.06,i,i,i,/,/,/,
SMILES,hERG rescue,KCNK9 inh,Kir21 block,KCNK3 inh,KCNQ1 inh,KCNQ1 pot,KCNK9 inh conf,Kir21 sel,KCNK9 uninduced,others
CN1CN(c2ccccc2)C2(CCN(CCCSc3ccccc3NC(=O)/C=C/c3ccccc3)CC2)C1=O,/,/,/,i,/,/,/,/,/,
CCOC(=O)C1(CCOc2ccccc2)CCN(Cc2ccccc2OC)CC1,-11,i,-2.8,i,i,i,i,i,i,
c1ccc(CNCCc2c[nH]c3ccccc23)cc1,-6,i,-0.43,i,i,i,/,/,/,
O=C(c1ccccc1F)c1cn(Cc2ccc(F)cc2)c2ccccc12,-6,-8.7*,0.62,i,i,i,50%*,i,34%*,
O=C1/C(=C/c2cc3c(cc2Cl)OCO3)N2CCC1CC2,-10,i,-0.05,/,i,i,/,/,/,
CC(C)[C@H]1C(=O)N2CCC[C@H]2[C@]2(O)O[C@](NC(=O)[C@@H]3C=C4c5cccc6[nH]cc(c56)C[C@H]4N(C)C3)(C(C)C)C(=O)N12,/,/,/,i,/,/,/,/,/,
